These results are taken from ChEMBL document CHEMBL1125451, “Structure-activity studies of a novel bicyclic oxytocin antagonist” (J Med Chem, 1992).

The source made the active and inactive calls. No cut-off for these calls is given here. Numbered stars: 1 amine (or outer) side, 2 acyl side, 3 side chain; on linkers, the order of the positions; unused ones are H or OH. Bridge positions count the residues as written; N and C are the ends. Square brackets hold non-standard residues; d marks the D form. Peptide text beside a SMILES is read from it. * marks the point of attachment. X1 = CC(C)(CC(=O)[*:1])S[*:2]; Mpa = O=C(O)CCS; For = O=C* Some results are limits rather than exact numbers.

Experiment [1] relates to Rattus norvegicus. Kind of experiment: (§1) In vivo pressor activity by vasopressin assay in rats. The format is functional.
For experiment [2], the system named is Rattus norvegicus. The experiment is described as follows: (§2) In vivo oxytocin antagonistic activity […] was determined by galactogogic assay. The format is functional.
Experiment [3] deals with Rattus norvegicus. The experiment is described as follows: In vivo pressor activity by vasopressin assay in rats(inactive up to dose 2*10e-2). The format is functional.
For a further experiment, the target named is T1, Oxytocin receptor (Rattus norvegicus, UniProt P70536).
T1 sequence (P70536 whole entry): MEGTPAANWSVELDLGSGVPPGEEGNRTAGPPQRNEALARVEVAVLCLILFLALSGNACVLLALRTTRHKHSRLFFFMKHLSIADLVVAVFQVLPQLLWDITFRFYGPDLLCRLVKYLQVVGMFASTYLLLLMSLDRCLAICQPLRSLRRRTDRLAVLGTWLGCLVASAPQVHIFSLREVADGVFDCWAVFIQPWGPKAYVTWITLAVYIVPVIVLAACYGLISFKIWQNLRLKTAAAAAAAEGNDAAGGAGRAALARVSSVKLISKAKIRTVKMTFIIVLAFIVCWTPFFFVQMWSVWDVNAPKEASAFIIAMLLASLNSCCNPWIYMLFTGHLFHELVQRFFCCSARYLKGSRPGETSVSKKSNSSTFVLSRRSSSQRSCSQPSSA
The experiment is described as follows: In vitro Oxytocin receptor antagonistic activity against rat uterine strips. The format is functional. The settings on record: read-out: pA2 (converted). Summed up: (§3)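 Isolated uterine strips from Wistar rats estrogenized 24-48 h beforehand, tested in Munsick's solution by the Holton method. Cumulative oxytocin dose-response curves were constructed, with antagonist added to the bath 1 min before the oxytocin curve was started. Antagonism expressed as pA2.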

For experiment [4], the system named is Rattus norvegicus. Kind of experiment: In vivo pressor activity by vasopressin assay in rats; o = inactive up to dose 2*10e-2. The class given is functional, organism-based.
Experiment [5] is filed under the species Rattus norvegicus. Kind of experiment: In vitro oxytocin antagonistic activity against rat uterine strips; o = inactive up to dose 2*10e-2. The format is functional. The method in brief:
as §3

Experiment [6] deals with Rattus norvegicus. The description is as §1. The class given is functional, organism-based. The settings on record: read-out: pA2 (converted).
The species named for experiment [7] is Rattus norvegicus. The experiment is described as follows: In vitro oxytocin antagonistic activity against rat uterine strips. The format is functional. The settings on record: read-out: pA2 (converted). The method in brief:
as §3

Experiment [8] has as its system Rattus norvegicus. The experiment is described as §2. The class given is functional, organism-based. The settings on record: read-out: pA2 (converted).

As to `CC[C@H](C)[C@@H]1NC(=O)[C@H](Cc2ccc(O)cc2)NC(=O)CC(C)(C)SSC[C@@H](C(=O)N2CCC[C@H]2C(=O)N[C@@H](CCCCN)C(=O)NCC(N)=O)NC(=O)[C@H](CC(N)=O)NC(=O)[C@H](CCC(=O)O)NC1=O` (YIENCPKG-NH2; linker N-5 via X1) [listing 1 of 2 here], the values for the Activity with Rattus norvegicus [1] and with Rattus norvegicus [2] were 0 IU mg-1 and under 0.01 IU mg-1, respectively. `CC[C@H](C)[C@@H]1NC(=O)[C@H](Cc2ccc(O)cc2)NC(=O)[C@@H](N)CSSC[C@@H](C(=O)N2CCC[C@H]2C(=O)N[C@@H](CC(C)C)C(=O)NCC(N)=O)NC(=O)[C@H](CC(N)=O)NC(=O)[C@H](CCC(N)=O)NC1=O` [OXYTOCIN]: the Activity in the experiment with Rattus norvegicus [1] was 3.1 IU mg-1; with Rattus norvegicus [2], 450 IU mg-1. As for `CC[C@H](C)[C@@H]1NC(=O)[C@H](Cc2ccc(O)cc2)NC(=O)CCSSC[C@@H](C(=O)N2CCC[C@H]2C(=O)N[C@@H](CC(C)C)C(=O)NCC(N)=O)NC(=O)[C@H](CC(N)=O)NC(=O)[C@H](CCC(N)=O)NC1=O`, the results for the Activity in the experiment on Rattus norvegicus [1] and with Rattus norvegicus [2] were 1.44 IU mg-1 and 541 IU mg-1, respectively. With `CC[C@H](C)[C@@H]1NC(=O)[C@H](Cc2ccc(O)cc2)NC(=O)[C@@H](N)C(C)(C)SSC[C@@H](C(=O)N2CCC[C@H]2C(=O)N[C@@H](CC(C)C)C(=O)NCC(N)=O)NC(=O)[C@H](CC(N)=O)NC(=O)[C@H](CCC(N)=O)NC1=O`, the Activity in the experiment with Rattus norvegicus [3] is reported as 0 IU mg-1. Consider `CC[C@H](C)[C@@H]1NC(=O)[C@H](Cc2ccc(O)cc2)NC(=O)CC(C)(C)SSC[C@@H](C(=O)N2CCC[C@H]2C(=O)N[C@@H](CCCCN)C(=O)NCC(N)=O)NC(=O)[C@H](CC(N)=O)NC(=O)[C@H](CCC(=O)O)NC1=O` (YIENCPKG-NH2; linker N-5 via X1) [listing 2 of 2 here], for which the Kb at Oxytocin receptor is 1.58 µM. With `CC[C@H](C)[C@@H]1NC(=O)[C@H](Cc2ccc(O)cc2)NC(=O)CCSSC[C@@H](C(=O)N2CCC[C@H]2C(=O)N[C@@H](CCCCNC=O)C(=O)NCC(N)=O)NC(=O)[C@H](CC(N)=O)NC(=O)[C@H](CCC(=O)O)NC1=O`, the Activity with Rattus norvegicus [2] is on record as 8 IU mg-1. For `CC[C@@H](C)[C@@H]1NC(=O)[C@@H](Cc2ccc(O)cc2)NC(=O)CCSSC[C@@H](C(=O)N2CCC[C@@H]2C(=O)N[C@@H](CCCCNC=O)C(=O)NCC(N)=O)NC(=O)[C@H](CC(N)=O)NC(=O)[C@@H](CCC(=O)O)NC1=O`, the result in the experiment on Rattus norvegicus [4] and in the experiment filed under Rattus norvegicus [5] was inactive.

Take `CC[C@H](C)[C@@H]1NC(=O)[C@H](Cc2ccc(O)cc2)NC(=O)CCSSC[C@@H](C(=O)N2CCC[C@H]2C(=O)N[C@@H](CCCCN)C(=O)NCC(N)=O)NC(=O)[C@H](CC(N)=O)NC(=O)[C@H](CCC(=O)O)NC1=O`: the Activity came out at 0.1 IU mg-1 in the experiment on Rattus norvegicus [1] and 9.1 IU mg-1 in the experiment on Rattus norvegicus [2].

Regarding `CC[C@H](C)[C@@H]1NC(=O)[C@H](Cc2ccc(O)cc2)NC(=O)CC(C)(C)SSC[C@@H](C(=O)N2CCC[C@H]2C(=O)N[C@@H](CCCCNC=O)C(=O)NCC(N)=O)NC(=O)[C@H](CC(N)=O)NC(=O)[C@H](CCC(N)=O)NC1=O` (YIQNCPK(For)G-NH2; linker N-5 via X1) [listing 1 of 2 here], the Kb with Rattus norvegicus [6] is 0.631 µM; in the experiment listed under Rattus norvegicus [7] it was 0.0398 µM. With `CC[C@H](C)[C@@H]1NC(=O)[C@H](Cc2ccc(O)cc2)NC(=O)CCSSC[C@@H](C(=O)N2CCC[C@H]2C(=O)N[C@@H](CCCCNC=O)C(=O)NCC(N)=O)NC(=O)[C@H](CC(N)=O)NC(=O)[C@H](CCC(N)=O)NC1=O`, the Activity in the experiment with Rattus norvegicus [1] is 101.6 IU mg-1; in the experiment on Rattus norvegicus [2] it was 517 IU mg-1. On to `CC[C@H](C)[C@@H]1NC(=O)[C@H](Cc2ccc(O)cc2)NC(=O)CCSSC[C@@H](C(=O)N2CCC[C@H]2C(=O)N[C@@H](CCCCN)C(=O)NCC(N)=O)NC(=O)[C@H](CC(N)=O)NC(=O)[C@H](CCC(N)=O)NC1=O`, for which the figures for the Activity in the experiment on Rattus norvegicus [1] and with Rattus norvegicus [2] were 368 IU mg-1 and 272 IU mg-1, respectively.

In the case of `CC[C@H](C)[C@@H]1NC(=O)[C@H](Cc2ccc(O)cc2)NC(=O)CCSSC[C@@H]2NC(=O)[C@H](CC(N)=O)NC(=O)[C@H](CCC(=O)NCCCC[C@@H](C(=O)NCC(N)=O)NC(=O)[C@@H]3CCCN3C2=O)NC1=O` ([Mpa]YIENCPKG-NH2; disulfide 1-6; lactam 4-8) [listing 1 of 2 here], the Kb with Rattus norvegicus [8] was 1 µM; at Oxytocin receptor, 0.00631 µM. The compound `CC[C@H](C)[C@@H]1NC(=O)[C@H](Cc2ccc(O)cc2)NC(=O)CC(C)(C)SSC[C@@H](C(=O)N2CCC[C@H]2C(=O)N[C@@H](CCCCNC=O)C(=O)NCC(N)=O)NC(=O)[C@H](CC(N)=O)NC(=O)[C@H](CCC(N)=O)NC1=O` (YIQNCPK(For)G-NH2; linker N-5 via X1) [listing 2 of 2 here] gave an Activity in the experiment on Rattus norvegicus [2] of 1.1 IU mg-1. For the compound `CC[C@H](C)[C@@H]1NC(=O)[C@H](Cc2ccc(O)cc2)NC(=O)CCSSC[C@@H]2NC(=O)[C@H](CC(N)=O)NC(=O)[C@H](CCC(=O)NCCCC[C@@H](C(=O)NCC(N)=O)NC(=O)[C@@H]3CCCN3C2=O)NC1=O` ([Mpa]YIENCPKG-NH2; disulfide 1-6; lactam 4-8) [listing 2 of 2 here], the Activity in the experiment on Rattus norvegicus [1] is given as 0.1 IU mg-1. Regarding `CC[C@H](C)[C@@H]1NC(=O)[C@H](Cc2ccc(O)cc2)NC(=O)CC(C)(C)SSC[C@@H](C(=O)N2CCC[C@H]2C(=O)N[C@@H](CCCCNC=O)C(=O)NCC(N)=O)NC(=O)[C@H](CC(N)=O)NC(=O)[C@H](CCC(=O)O)NC1=O` (YIENCPK(For)G-NH2; linker N-5 via X1), in the experiment listed under Rattus norvegicus [7], the Kb was 7.94 µM.

Take `CC[C@H](C)[C@@H]1NC(=O)[C@H](Cc2ccc(O)cc2)NC(=O)CC(C)(C)SSC[C@@H](C(=O)N2CCC[C@H]2C(=O)N[C@@H](CCCCN)C(=O)NCC(N)=O)NC(=O)[C@H](CC(N)=O)NC(=O)[C@H](CCC(N)=O)NC1=O` (YIQNCPKG-NH2; linker N-5 via X1): the Kb on Oxytocin receptor is 0.0166 µM. For the compound `CC[C@H](C)[C@@H]1NC(=O)[C@H](Cc2ccc(O)cc2)NC(=O)CC(C)(C)SSC[C@@H](C(=O)N2CCC[C@H]2C(=O)N[C@@H](CC(C)C)C(=O)NCC(N)=O)NC(=O)[C@H](CC(N)=O)NC(=O)[C@H](CCC(N)=O)NC1=O` (YIQNCPLG-NH2; linker N-5 via X1), the results for the Kb in the experiment on Rattus norvegicus [6] and in the experiment listed under Rattus norvegicus [7] were 0.537 µM and 0.115 µM, respectively.
